Bioassay records: PubChem BioAssay, several laboratories
Shown is part of a subset that was picked to be rich in hits.
XBP1 UPR activ – activators of adaptive arm of unfolded protein response (XBP1); AID 463104; CHO-XBP1 luciferase reporter, IRE1-XBP1 UPR activation, luminescence; percent of tunicamycin response, DMSO as zero; 330,000 tested, 0.33% active; activation, % at 20 µM;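 active = versus positive control, 20 µM dose yields 30% or more activation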;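 note: 100% = tunicamycin at 10 µg/mL and 0% = DMSO only wells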
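Signal: luciferase luminescence; Assay system: CHO-XBP1 luciferase reporter cells; Amount: one thousand reporter cells per well; Dosing: 20 µM single concentration, DMSO 1%; Benchmarks: high control tunicamycin 10 µg/mL final, low control DMSO vehicle only; Schedule: 6 h compound exposure at 37 °C, 5% CO2; Evaluation: percent activation relative to tunicamycin reference.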
Bfl-1 A1 inh – inhibitors of the anti-apoptotic protein A1, read as caspase activation; MEF A1-2A-BIM cells, Caspase-Glo 3/7 luminescence, 3 h; percent of clofoctol response, vehicle zero; caspase activation, % (test concentration not listed); 330,000 tested, 0.066% active;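 active = over half of replicate activation scores above 10%, or exactly half above 10 with the replicate mean above 10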
CHOP inh – CHOP inhibition in unfolded protein response; 220,000 tested, 3.8% active; inhibition, % at 10 µM; CHO-K1 CHOP-promoter luciferase, tunicamycin-induced, 15-18 h; AID 2732;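 active = compounds that reduced the stress-induced luciferase reporter signal by more than about 70% of percent inhibition, limit read from the data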;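 note: 0% = tunicamycin plus vehicle and 100% = wells without tunicamycin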
UPR CHOP act – apoptotic UPR (CHOP) activation; CHO-CHOP luciferase reporter, luminescence; percent of tunicamycin response over DMSO baseline; activation, % at 10 µM; 330,000 tested, 0.34% active;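 active = at 10 µM dose, activation of 40% or more, normalized to positive control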;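 note: 100% = tunicamycin at 10 µg/mL and 0% = DMSO alone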
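Dosing – one dose, 10 µM in 0.5% DMSO · System – CHO-CHOP cells, stable luciferase reporter of PERK-eIF2a-CHOP signalling · Input – 500 cells/well · Control set – tunicamycin 10 µg/mL final as positive, DMSO-only wells as negative · Timing – 6 h compound treatment, 37 °C · Measure – % activation vs tunicamycin · Technique – luminescence read with Steady-Glo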
CHOP inh conf – confirmation of CHOP induction inhibitors. 2,100 tested, 45% active. AID 504437. CHO-CHOP promoter luciferase reporter, tunicamycin-induced, luminescence. shares compounds with CHOP inh. inhibition, % at 10 µM;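 active = mean of three repeat readings of reporter signal inhibition above a set limit, cut at about 70% in these data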;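 note: 0% = tunicamycin plus vehicle and 100% = wells lacking tunicamycin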
* marks the source's active call; other numbers are inactive results.

For N=C1S/C(=C\c2ccccc2F)C(=O)N1c1ccc(F)cc1 the results were XBP1 UPR activ -2.6, Bfl-1 A1 inh 1.0, CHOP inh -4.4 and UPR CHOP act -1.3.
Screening Cc1ccc(-c2cc(C(=O)NCc3cnn(C)c3)c3cc(Br)ccc3n2)cc1 returned XBP1 UPR activ 4.2, Bfl-1 A1 inh 1.6, CHOP inh 101.0*, UPR CHOP act 4.8 and CHOP inh conf 20.4.
`CN1CCN(c2cc(-c3cc(O)c4ncccc4c3)ccn2)CC1` gave XBP1 UPR activ -0.9, Bfl-1 A1 inh 1.0 and UPR CHOP act 0.3.
Cc1cc(Nc2ccc(Cl)cc2)nc(NCc2ccccc2)n1 was read as XBP1 UPR activ 13.0, Bfl-1 A1 inh 0.7, CHOP inh 106.7*, UPR CHOP act 4.3 and CHOP inh conf 81.4*.
For CCOC(=O)/C(=C\c1ccccc1)NC(=O)c1ccccc1 the results were XBP1 UPR activ -1.7, Bfl-1 A1 inh 0.7, CHOP inh -20.2 and UPR CHOP act -0.8.
Screening CCOC(=O)C1=C(C)NC(C)=C(C(=O)OCC)C1/C=C/c1ccccc1 returned XBP1 UPR activ 1.1, Bfl-1 A1 inh -0.5, CHOP inh 98.8*, UPR CHOP act 1.7 and CHOP inh conf 91.5*.
CCOc1ccc(C2=C/C(=C/c3cccnc3)C(=O)O2)cc1 was read as XBP1 UPR activ 2.8, Bfl-1 A1 inh -0.2, CHOP inh 103.0*, UPR CHOP act 2.7 and CHOP inh conf 90.6*.
COC/C=C/C1=CC2=CC(=O)C(C)(OC(=O)C3CCCC3)C(=O)C2=CO1 (configuration not stated) was read as XBP1 UPR activ 0.9, Bfl-1 A1 inh -0.2, CHOP inh 99.1*, UPR CHOP act 1.5 and CHOP inh conf 9.2.
For COc1ccc(C2=CC(=O)C=CC2=O)cc1 the results were CHOP inh 103.3* and CHOP inh conf -78.7.
CC(c1ccccc1)C1CC(=O)N(C2CCCCC2)C1=O (configuration not stated) was read as XBP1 UPR activ -1.6, Bfl-1 A1 inh -0.2, CHOP inh 46.0 and UPR CHOP act 1.0.
COC(=O)/C=C1\OC(c2ccccc2)=CC1=O was read as XBP1 UPR activ 2.7, Bfl-1 A1 inh 1.0, CHOP inh 108.3*, UPR CHOP act 2.6 and CHOP inh conf -53.4.
`CCc1nnc(NC(=O)CSc2nc3c(c(=O)n2C)SC(C)C3)s1` (configuration not stated) gave XBP1 UPR activ 1.3, Bfl-1 A1 inh 0.2, CHOP inh 23.0 and UPR CHOP act -0.5.
Screening O=C(N/N=C/c1cccs1)c1cccc(NC(=O)c2ccc(Cl)cc2)c1 returned XBP1 UPR activ 13.0, Bfl-1 A1 inh inconclusive, CHOP inh 104.4*, UPR CHOP act -0.8 and CHOP inh conf 117.9*.
For O=C(O)c1ccc(N/N=C/c2ccc(C(F)(F)F)cc2)cc1 the results were XBP1 UPR activ -7.4, Bfl-1 A1 inh -8.0, CHOP inh 60.8 and UPR CHOP act -8.0.
Screening CS(=O)(=O)c1ccc2nc(NC(=O)c3ccc(NS(=O)(=O)c4ccc(F)c(F)c4)cc3)sc2c1 returned XBP1 UPR activ -0.8, Bfl-1 A1 inh -1.5, CHOP inh 7.4 and UPR CHOP act 1.4.
`CCCc1cc(-c2nc(N)ncc2-c2ccc3c(c2)OCCCO3)c(O)cc1OC` gave XBP1 UPR activ 3.7, Bfl-1 A1 inh 0.7, CHOP inh 106.0*, UPR CHOP act 1.0 and CHOP inh conf 121.9*.
COc1ccc(-c2csc(N(CCc3ccc(OC)c(OC)c3)C(=O)COc3ccccc3)n2)cc1 was read as XBP1 UPR activ 2.2, Bfl-1 A1 inh -0.1, CHOP inh -13.7 and UPR CHOP act -0.3.
`COc1ccc(OCC(=O)O/N=C(\N)Cc2ccc(Cl)cc2)cc1` gave XBP1 UPR activ -1.9, Bfl-1 A1 inh -1.4, CHOP inh 10.3 and UPR CHOP act 2.8.
O=C(Nc1ccc([N+](=O)[O-])cc1)Nc1ccc(OC(F)F)c(Cl)c1 was read as Bfl-1 A1 inh 1.3, CHOP inh 106.3* and CHOP inh conf 124.8*.
COc1cc([N+](=O)[O-])cc(/C=N/NC(=O)C(C)Nc2cccc3ccccc23)c1O (configuration not stated) was read as XBP1 UPR activ -3.6, Bfl-1 A1 inh -0.4, CHOP inh 7.0 and UPR CHOP act 0.6.
